Data: PubChem BioAssay AID561 (The Scripps Research Institute Molecular Screening Center, 2006)
About 280 (0.43%) of roughly 65,000 compounds were called active. The full list was thinned out, with actives kept by preference. Values without a mark were called inactive.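 Rule for the calls: active = inhibition above the mean of all tested compounds plus 3 SD (cut at about 52% in these data); inactive = the rest.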

Target: Nuclear receptor ROR-alpha (Homo sapiens) (UniProt P35398)
Assay: inhibitors of orphan receptor RORA, primary screen, cell-based, luminescence (AID 561);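 note: 0% = RORA-transfected cells with DMSO and 100% = mock-transfected cells lacking RORA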
Details: CHO-K1 Gal4-RORA LBD luciferase reporter, at 10 µM, hits give high values
How it was run: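 Material: transiently transfected CHO-K1 cells, Gal4-DBD/human RORA-LBD fusion plus 5xGal4-luciferase reporter; doses: single concentration per compound, 10 µM final; incubation: 20 h at 37 °C; detection: luminescence from basal luciferase reporter expression; read-out: % inhibition of basal luciferase versus +RORA/-RORA DMSO controls; replication: tested once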

Sequence of Nuclear receptor ROR-alpha (Homo sapiens) (P35398 whole entry, looked up): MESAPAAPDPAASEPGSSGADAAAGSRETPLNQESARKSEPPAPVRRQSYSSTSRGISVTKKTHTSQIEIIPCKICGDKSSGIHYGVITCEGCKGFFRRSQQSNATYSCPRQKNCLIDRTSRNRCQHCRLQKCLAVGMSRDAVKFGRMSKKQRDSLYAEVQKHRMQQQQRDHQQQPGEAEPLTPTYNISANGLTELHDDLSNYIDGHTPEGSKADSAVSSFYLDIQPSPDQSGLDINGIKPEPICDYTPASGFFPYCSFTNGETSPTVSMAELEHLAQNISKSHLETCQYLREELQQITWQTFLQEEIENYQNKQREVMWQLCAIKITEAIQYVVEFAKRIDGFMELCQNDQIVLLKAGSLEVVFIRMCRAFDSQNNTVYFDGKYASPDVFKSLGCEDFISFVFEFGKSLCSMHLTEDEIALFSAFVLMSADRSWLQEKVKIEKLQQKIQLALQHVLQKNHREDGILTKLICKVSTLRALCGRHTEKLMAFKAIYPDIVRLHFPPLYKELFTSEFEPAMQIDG

With `Fc1ccc2[nH]c3c(N4CCN(Cc5ccc6c(c5)OCO6)CC4)ncnc3c2c1` the inhibition was 86.3% (active).
With `Fc1ccc2[nH]c3c(N4CCSCC4)ncnc3c2c1` the inhibition was 80.8% (active).
For `CN(C)c1nc(N)nc(CSc2nnnn2-c2cccc3ccccc23)n1`, the inhibition was 53.2% (active).
With `COc1ccccc1-n1nnnc1S(=O)(=O)Cc1ccc(Cl)cc1` the inhibition was 54.4% (active).
With `CCNC(=O)CCc1nc(-c2ccc(C(C)(C)C)cc2)no1` the inhibition was 88.3% (active).
In the case of `CC[C@H]1CN2CCc3cc(OC)c(OC)cc3[C@@H]2C[C@@H]1C[C@H]1NCCc2cc(OC)c(OC)cc21`, the inhibition is reported as 95.3% (active).
For `CC[C@]1(O)CC2CN(CCc3c([nH]c4ccccc34)[C@@](C(=O)OC)(c3cc4c(cc3OC)N(C=O)[C@H]3[C@@](O)(C(=O)OC)[C@H](OC(C)=O)[C@]5(CC)C=CCN6CC[C@]43[C@@H]65)C2)C1` (stereo not given in full), the inhibition was 54% (active).

Compared with `CN(C)/C=C/c1c(C#N)c(=O)ncn1Cc1ccccc1`, `COC(=O)CCSc1nccn1Cc1ccccc1` is lower in inhibition: 15.5% for the first, 7.6% for the second.

Going from `Cc1ccc(Cn2nnc3c(=O)n(CC(=O)N4CCCCC4)cnc32)cc1` to `COc1ccccc1-c1cc(C(=O)N2CCCCC2)no1`, the inhibition falls from 19.7% to -56.5%.

First: O=C(NC1=NCCS1)c1ccc(Cl)s1
Second: OC1CN=C2Sc3ccccc3N2C1 (stereo not given)
The inhibition of the first is lower: -80.1% for the first, 10.5% for the second.

Going from `CC(C)OC(=O)C(C#N)c1nc2ccccc2nc1N1CCN(Cc2ccccc2)CC1` (stereo not given) to `COc1ccccc1CNC(=O)C1CCN(c2nc3ccccc3o2)CC1`, the inhibition rises from -19.7% to 14%.

First: O=C1C(C=NCC2CCCO2)=C(O)c2ccccc21 (stereo not given)
Second: CCOC(=O)Nc1ccccc1N1C(=O)c2ccccc2C1=O
The inhibition of the first is lower: -48.7% for the first, -13% for the second.

Compared with `Cc1nc2nc(COc3ccccc3)[nH]n2c(=O)c1C`, `Cn1c(=O)c(C(=O)Nc2ncccn2)c(O)c2ccccc21` is lower in inhibition: -0.2% for the first, -61% for the second.

First: Cc1ccc(-n2ncc3c2ncn2nc(-c4ccco4)nc32)c(C)c1
Second: Cc1ccc(Cc2nc(-c3cccc(C)c3)no2)cc1
The inhibition of the first is higher: -10.8% for the first, -51.5% for the second.

Compared with `O=c1oc2cc(O)ccc2cc1-c1ccc(F)cc1`, `OCCCNC(c1ccccc1)c1ccc(O)cc1` (stereo not given) is higher in inhibition: -61.8% for the first, 24.8% for the second.

First: CCCN(c1ccc(C(C)C)cc1)S(=O)(=O)c1c(C)[nH]c(=O)[nH]c1=O
Second: Cc1noc(C)c1S(=O)(=O)Nc1ccc(C(=O)O)cc1
The inhibition of the first is lower: -10.6% for the first, -7.4% for the second.

First: O=C(O)CC(c1ccccc1)n1cnnn1 (stereo not given)
Second: CC(=O)Nc1cccc(-c2cnc3ccccc3n2)c1
The inhibition of the first is higher: 15.8% for the first, -72.9% for the second.

Compared with `CC(=O)Oc1ccc(C(=O)Nc2nccs2)cc1`, `COc1ccc(CN(C(=O)c2cccs2)c2nccs2)cc1OC` is higher in inhibition: -61% for the first, -6.9% for the second.

Going from `COc1ccccc1C(=O)C(O)c1ccccc1OC` (stereo not given) to `COc1ccc(OC)c(CNC(=O)C2CCCN(c3nc4ccccc4o3)C2)c1` (stereo not given), the inhibition rises from -19.7% to 33.3%.

Compared with `O=C(c1cc(-c2cccs2)on1)N1CCCCC1`, `O=C(Nc1cccnc1)c1noc2c1CCCCC2` is higher in inhibition: -63.4% for the first, 19.3% for the second.

Compared with `Cn1c(SCc2c(F)cccc2Cl)nnc1-c1cnccn1`, `Cn1c(SCC(=O)Nc2cccc(O)c2)nnc1-c1ccc(S(=O)(=O)N2CCOCC2)cc1` is higher in inhibition: -62.8% for the first, -31.5% for the second.

Going from `Nc1ccc(-c2nnc(-c3ccc(-c4ccccc4)cc3)o2)cc1` to `CN(c1ccccc1)c1ccc(/C=c2\s/c(=C(/C#N)C(=O)C(C)(C)C)n(Cc3ccco3)c2=O)cc1`, the inhibition rises from -60.7% to 11.3%.

Compared with `CCS(=O)(=O)N1CCCC(C(=O)NCCCN(C)Cc2ccccc2)C1` (stereo not given), `COCCCNC(=O)Cn1cc(C(=O)C2CC2)c2ccccc21` is lower in inhibition: -3.1% for the first, -7.6% for the second.

Going from `Cc1cc(Cl)c(S(=O)(=O)Nc2ccc3c(c2)OCCO3)cc1OCC(N)=O` to `COc1ccc(Cl)cc1S(=O)(=O)Nc1cccc(C(=O)O)c1`, the inhibition falls from 22.5% to 2.9%.

Compared with `CCOc1ccccc1N(CC(=O)NC1CCCCC1)C(=O)CCCC(=O)Nc1ccccn1`, `O=C(C1CCC1)N1CCc2cc(S(=O)(=O)NCc3cccnc3)ccc21` is lower in inhibition: -9% for the first, -16.5% for the second.

First: CN1CCCC(OC(=O)COc2ccc(Br)cc2)C1 (stereo not given)
Second: CCCCc1nc2ccccc2c(NC(=O)CN2CCN(C)CC2)c1CCC
The inhibition of the first is lower: -27% for the first, -1.9% for the second.

First: Cc1cc(C)nc(NC(=O)Nc2ccccc2C(F)(F)F)n1
Second: Cc1cccc(NC(=O)CSc2nc3c(c(=O)[nH]2)CCC3)c1C
The inhibition of the first is lower: -29% for the first, 0.6% for the second.

Compared with `CC(C)CCNc1nc(N2CCCC2)c2c(c1C#N)CCN(C)C2`, `Cc1ccc(C(c2nnnn2C(C)(C)C)N2CCc3ccccc3C2)cc1` (stereo not given) is higher in inhibition: -5.2% for the first, -0.2% for the second.

For `O=C(O)CCC(=O)NCc1ccc2[nH]c3c(c2c1)CCCC3`, the inhibition was 11.8%.
